The text below walks through data of ChEMBL document CHEMBL3425488, “Novel histone deacetylase inhibitors induce growth arrest, apoptosis, and differentiation in sarcoma cancer stem cells” (J Med Chem, 2015).

By IC50 is commonly meant the point on the concentration scale where inhibition reaches its midpoint.

One assay has as its target Histone deacetylase 5 (Homo sapiens, UniProt Q9UQL6). Briefly: Inhibition of recombinant HDAC5 (unknown origin) by homogeneous fluorescence release assay. In a few lines: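 Recombinant HDAC isoform panel (HDAC1−11), tested in 10-dose IC50 mode with 3-fold serial dilution starting from 50 μM solutions.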
For assay [1], the system named is HOS. The assay is described as follows: Cytotoxicity against HOS cells assessed as cell viability after 72 hrs by MTT assay. Format: functional, cell-based. The conditions noted are these: Homo sapiens. Summed up:
(§1)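 Sarcosphere-derived CSC cultures exposed 72 h to concentrations from 100 μM down to 0.1 μM. Viability compared with DMSO-only treated cells. IC50 calculated by linear regression.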
For orientation: Tetrazolium assays rely on reduction of a dye to a coloured formazan, in cell work by metabolically active cells.

Assay [2] deals with RD. The assay is described as follows: Cytotoxicity against human RD cells assessed as cell viability after 72 hrs by MTT assay. Format: functional, cell-based. Summed up:
as §1

Assay [3] relates to SK-ES1. Briefly: Cytotoxicity against human SK-ES-1 cells assessed as cell viability after 72 hrs by MTT assay. Format: functional, cell-based. In a few lines:
as §1

Assay [4] concerns HOS. Briefly: Antiproliferative activity against HOS cells after 24 to 72 hrs by […] dye exclusion assay. Format: functional, cell-based. The conditions noted are these: Homo sapiens. In a few lines:
(§2)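 Sarcosphere-derived CSCs, dissociated to single cells, plated at 50000/well in complete IMDM for adhesion. After 24 h, exposed to 0.5, 1 and 2 μM. Viable cells counted by dye exclusion at 24, 48 and 72 h. Growth inhibition is expressed relative to DMSO-treated controls. Three experiments in duplicate.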

Assay [5] concerns RD. The assay is described as follows: Antiproliferative activity against human RD cells after 24 to 72 hrs by […] dye exclusion assay. Format: functional, cell-based. In a few lines:
as §2

The target of assay [6] is T1, Protein deacetylase HDAC6 (Homo sapiens) (UniProt Q9UBN7).
T1 sequence (whole entry): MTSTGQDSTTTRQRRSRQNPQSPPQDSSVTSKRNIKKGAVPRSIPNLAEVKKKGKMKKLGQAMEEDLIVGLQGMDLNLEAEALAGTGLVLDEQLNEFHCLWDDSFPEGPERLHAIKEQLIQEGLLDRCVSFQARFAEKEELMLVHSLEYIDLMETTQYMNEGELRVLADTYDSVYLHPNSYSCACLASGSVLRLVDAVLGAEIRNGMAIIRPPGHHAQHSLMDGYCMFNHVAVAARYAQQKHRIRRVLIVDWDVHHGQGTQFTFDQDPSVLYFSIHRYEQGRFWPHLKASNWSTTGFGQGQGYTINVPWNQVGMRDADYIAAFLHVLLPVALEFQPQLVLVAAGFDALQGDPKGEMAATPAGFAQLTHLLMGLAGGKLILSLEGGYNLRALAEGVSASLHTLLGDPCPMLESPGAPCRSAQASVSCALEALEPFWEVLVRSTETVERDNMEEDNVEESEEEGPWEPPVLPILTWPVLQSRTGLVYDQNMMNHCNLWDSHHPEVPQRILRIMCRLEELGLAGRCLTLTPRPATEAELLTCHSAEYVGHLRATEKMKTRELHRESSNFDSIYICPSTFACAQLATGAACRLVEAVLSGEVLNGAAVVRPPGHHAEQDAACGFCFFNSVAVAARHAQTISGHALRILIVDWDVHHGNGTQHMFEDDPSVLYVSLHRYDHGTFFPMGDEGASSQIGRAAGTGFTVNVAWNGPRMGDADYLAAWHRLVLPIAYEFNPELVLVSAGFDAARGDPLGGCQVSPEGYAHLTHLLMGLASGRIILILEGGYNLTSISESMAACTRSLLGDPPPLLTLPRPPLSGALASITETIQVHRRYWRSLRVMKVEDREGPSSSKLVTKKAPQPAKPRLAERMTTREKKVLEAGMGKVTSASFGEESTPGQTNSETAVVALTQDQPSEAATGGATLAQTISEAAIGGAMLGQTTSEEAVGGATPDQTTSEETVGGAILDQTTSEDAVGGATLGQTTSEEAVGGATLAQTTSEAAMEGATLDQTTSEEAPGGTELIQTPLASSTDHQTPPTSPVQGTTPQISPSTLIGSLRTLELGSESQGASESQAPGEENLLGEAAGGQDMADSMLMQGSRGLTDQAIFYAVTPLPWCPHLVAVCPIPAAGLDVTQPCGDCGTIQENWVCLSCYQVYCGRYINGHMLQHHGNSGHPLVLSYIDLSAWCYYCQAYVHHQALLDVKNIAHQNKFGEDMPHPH
Briefly: Inhibition of HDAC6 in human MG63 cells assessed as upregulation of acetyl-tubulin level at 0.5 to 2 uM after 24 hrs by Western blot analysis relative to control. Format: cell-based. The conditions noted are these: MG-63. Summed up:
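MG-63 sarcosphere-derived CSCs treated 24 h with 0.5 and 2 μM. Acetyl-tubulin measured by Western blot with densitometry normalized to TBP and expressed as index versus negative control.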

The subject of assay [7] is RD. The assay is described as follows: Induction of apoptosis in human RD cells at 1 to 2 uM after 48 hrs by Hoechst 33258 staining-based fluorescence microscopic analysis. Format: functional, cell-based. In a few lines:
(§3)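 Dissociated sarcospheres seeded on glass coverslips in complete IMDM and exposed to 0.5, 1 and 2 μM for 48 h; untreated cells as negative control. Fixed in methanol/acetic acid (3:1), then stained with 2.25 μg/mL Hoechst 33258 for 10 min at rt in the dark. Apoptotic-body nuclei counted over at least five fields (20× objective) and reported as percentage of cells.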

The subject of assay [8] is SK-ES1. Briefly: Induction of apoptosis in human SK-ES-1 cells at 1 to 2 uM after 48 hrs by Hoechst 33258 staining-based fluorescence microscopic analysis. Format: functional, cell-based. Summed up:
as §3

In a further assay the test system is A673. Briefly: Induction of apoptosis in human A673 cells at 1 to 2 uM after 48 hrs by Hoechst 33258 staining-based fluorescence microscopic analysis. Format: functional, cell-based. Summed up:
as §3

In assay [9] the test system is MG-63. Briefly: Induction of human MG63 cell differentiation assessed as increase in bone nodule formation after 14 days by Alizarin Red S staining-based spectrophotometric analysis. Format: functional. Summed up:
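Cells from dissociated MG-63 sarcospheres were grown in α-MEM with 10% FBS until 70% confluent. They were then switched to mineralization medium (10 mM β-glycerophosphate, 10−8 M dexamethasone, […] ascorbic acid 2-phosphate) and exposed continuously to 0.025–0.5 μM compound for 14 days. After fixation, Alizarin Red S staining (pH 4.2) was eluted with 10% cetylpyridinium chloride and read at 570 nm. Values are OD relative to medium-alone control, in triplicate.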

In assay [10] the target is Histone deacetylase (Homo sapiens) (UniProt Q13547+O15379+Q9UBN7+Q92769+Q9UQL6+Q8WUI4+Q9BY41+Q96DB2+P56524+Q9UKV0+Q969S8). The conditions noted are these: MG-63, 0.5 to 2 uM.
The next assay concerns the target Histone deacetylase 2 (Homo sapiens, UniProt Q92769). The assay is described as follows: Inhibition of recombinant HDAC2 (unknown origin) by homogeneous fluorescence release assay.
The target in the next assay is Histone deacetylase 3 (Homo sapiens, UniProt O15379). The assay is described as follows: Inhibition of recombinant HDAC3 (unknown origin) by homogeneous fluorescence release assay.
For assay [11], the system named is MG-63. The assay is described as follows: Induction of human MG63 cell differentiation assessed as increase in bone nodule formation at 0.025 to 0.5 uM after 14 days by Alizarin Red S staining-based spectrophotometric analysis relative to control. Format: functional. Summed up: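 MG-63 sarcosphere-derived cells in mineralization medium (10 mM β-glycerophosphate, 10−8 M dexamethasone, ascorbic acid 2-phosphate) with continuous 0.025–0.5 μM exposure for 14 days. Fixed in 3.7% paraformaldehyde, then stained with 2% Alizarin Red S, pH 4.2, for 1 h. Dye eluted with 10% cetylpyridinium chloride and read at 570 nm. OD expressed relative to mineralization-medium control; triplicate.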

The source made the active and inactive calls. No cut-off for these calls is given here.

Sequence of Histone deacetylase 5 (Q9UQL6 whole entry, canonical isoform): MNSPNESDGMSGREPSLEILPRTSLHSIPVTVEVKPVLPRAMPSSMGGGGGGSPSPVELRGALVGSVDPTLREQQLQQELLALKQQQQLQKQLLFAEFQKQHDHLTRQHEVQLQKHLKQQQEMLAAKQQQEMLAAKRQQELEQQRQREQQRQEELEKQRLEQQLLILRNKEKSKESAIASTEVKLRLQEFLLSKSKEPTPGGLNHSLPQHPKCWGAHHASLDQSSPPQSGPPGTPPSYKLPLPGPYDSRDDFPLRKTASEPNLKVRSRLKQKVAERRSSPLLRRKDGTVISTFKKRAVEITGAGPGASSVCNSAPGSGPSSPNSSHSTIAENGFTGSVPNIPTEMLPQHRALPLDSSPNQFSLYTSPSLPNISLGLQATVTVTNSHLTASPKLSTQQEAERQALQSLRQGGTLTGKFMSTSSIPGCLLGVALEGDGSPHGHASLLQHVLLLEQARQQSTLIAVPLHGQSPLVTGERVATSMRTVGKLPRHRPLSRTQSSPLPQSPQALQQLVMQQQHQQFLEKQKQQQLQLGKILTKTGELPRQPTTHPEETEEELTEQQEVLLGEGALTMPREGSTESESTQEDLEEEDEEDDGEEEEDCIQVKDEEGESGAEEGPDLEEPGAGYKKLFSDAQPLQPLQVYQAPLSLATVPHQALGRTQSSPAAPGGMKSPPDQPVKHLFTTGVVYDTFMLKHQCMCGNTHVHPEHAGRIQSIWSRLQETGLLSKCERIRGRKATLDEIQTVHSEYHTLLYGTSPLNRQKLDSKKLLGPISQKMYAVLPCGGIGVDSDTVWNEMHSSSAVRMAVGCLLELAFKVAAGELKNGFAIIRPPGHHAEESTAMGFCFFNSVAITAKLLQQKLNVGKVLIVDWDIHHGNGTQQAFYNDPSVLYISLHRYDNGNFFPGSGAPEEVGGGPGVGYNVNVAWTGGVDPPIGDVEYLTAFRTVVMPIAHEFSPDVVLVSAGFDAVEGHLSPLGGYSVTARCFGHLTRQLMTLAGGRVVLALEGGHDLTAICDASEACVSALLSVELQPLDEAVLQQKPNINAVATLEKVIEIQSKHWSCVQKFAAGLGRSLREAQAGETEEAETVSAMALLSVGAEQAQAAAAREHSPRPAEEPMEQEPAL
Sequence of Histone deacetylase 3 (O15379 whole entry): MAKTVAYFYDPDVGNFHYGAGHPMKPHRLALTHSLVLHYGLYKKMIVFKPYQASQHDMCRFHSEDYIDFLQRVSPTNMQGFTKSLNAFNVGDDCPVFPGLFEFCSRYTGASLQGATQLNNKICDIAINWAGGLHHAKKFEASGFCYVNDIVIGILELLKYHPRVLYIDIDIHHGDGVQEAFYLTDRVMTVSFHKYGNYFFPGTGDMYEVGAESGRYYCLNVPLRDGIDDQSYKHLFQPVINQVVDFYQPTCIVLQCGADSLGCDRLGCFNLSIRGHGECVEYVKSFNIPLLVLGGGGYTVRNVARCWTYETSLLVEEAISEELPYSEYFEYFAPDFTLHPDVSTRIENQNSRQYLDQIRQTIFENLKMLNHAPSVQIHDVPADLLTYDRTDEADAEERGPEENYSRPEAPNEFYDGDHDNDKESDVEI
Sequence of Histone deacetylase 2 (Q92769 whole entry): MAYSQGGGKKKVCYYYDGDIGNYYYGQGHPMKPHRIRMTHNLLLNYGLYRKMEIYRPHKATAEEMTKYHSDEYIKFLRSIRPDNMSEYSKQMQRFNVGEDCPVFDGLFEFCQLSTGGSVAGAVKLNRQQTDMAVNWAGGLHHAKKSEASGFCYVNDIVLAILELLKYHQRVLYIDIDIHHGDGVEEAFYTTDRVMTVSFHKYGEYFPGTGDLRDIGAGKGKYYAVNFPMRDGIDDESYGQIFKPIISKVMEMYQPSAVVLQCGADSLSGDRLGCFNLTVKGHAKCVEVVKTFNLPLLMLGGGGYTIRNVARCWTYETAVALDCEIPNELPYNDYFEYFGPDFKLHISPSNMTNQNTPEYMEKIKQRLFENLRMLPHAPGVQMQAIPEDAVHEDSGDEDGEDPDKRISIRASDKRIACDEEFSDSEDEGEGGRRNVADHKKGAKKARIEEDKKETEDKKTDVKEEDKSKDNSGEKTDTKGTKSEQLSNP

In the case of `O=C(CCCCSc1nc(-c2ccc(-c3ccccc3)cc2)cc(=O)[nH]1)NO`, the IC50 at Histone deacetylase 5 was over 50000 nM. Also, the Activity result in the assay with HOS [1], in the assay with RD [2], in the assay on SK-ES1 [3], in the assay with HOS [4], in the assay with RD [5] and in the assay on MG-63 [9] was “Dose-dependent effect” in each case. For the same molecule, the inhibition entry in assay [6] and in assay [10] was “Active” each time. Besides, the outcome with RD [7], with SK-ES1 [8] and with A673 was Active.

As for `O=C(/C=C/c1ccc(NC(=O)C(Cc2ccccc2)c2ccccc2)cn1)NO` (stereo not given), the IC50 at Histone deacetylase 2 was 1770 nM; on Histone deacetylase 3, 80 nM; at Histone deacetylase 5, 9370 nM. Besides, the Activity entry in the assay on HOS [1], in the assay on RD [2], in the assay with SK-ES1 [3], in the assay on HOS [4] and in the assay with RD [5] was “Dose-dependent effect” throughout. The inhibition result in assay [6] was “Active”. The result with RD [7], in the assay on SK-ES1 [8] and in the assay on A673 was Active. For the same molecule, in the assay with MG-63 [11], the outcome was inactive.
